The source of these data is ChEMBL document CHEMBL4725360, “Optimization of Acetazolamide-Based Scaffold as Potent Inhibitors of Vancomycin-Resistant Enterococcus” (J Med Chem, 2020).

Holding throughout (details): time hrs 18-20
In experiment [1] the test system is Enterococcus faecium. In words: Antibacterial activity against Enterococcus faecium HM965 incubated for 18 to 20 hrs under aerobic condition by CLSI protocol based broth microdilution assay. Format: functional. In outline: (§1)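 Broth microdilution per CLSI. Strains grown aerobically overnight on trypticase soy agar at 37 °C. Inoculum set to 0.5 McFarland, diluted in trypticase soy broth to about 5 × 10⁵ CFU/mL. Agents serially diluted, plates incubated aerobically at 37 °C for 18–20 h. MIC is the lowest concentration with no visible growth. Compound stocks 10 mg/mL in DMSO.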
(In broth dilution the organism is exposed to a series of concentrations in liquid medium.)

Experiment [2] has as its system Enterococcus faecalis. In words: Antibacterial activity against Enterococcus faecalis NR-31975 incubated for 18 to 20 hrs under aerobic condition by CLSI protocol based broth microdilution assay. Type of experiment: functional, organism-based. In outline: as §1
Experiment [3] concerns Enterococcus faecalis. Nature of the experiment: Antibacterial activity against Enterococcus faecalis NR-31970 incubated for 18 to 20 hrs under aerobic condition by CLSI protocol based broth microdilution assay. Format: functional, organism-based. A digest of the protocol:
as §1

For experiment [4], the system named is Enterococcus faecium. Nature of the experiment: Inhibition of carbonic anhydrase in Enterococcus faecium ATCC 700221 assessed as antibacterial activity incubated for 18 to 20 hrs in presence of ambient air by CLSI protocol based broth microdilution assay. In outline:
(§2)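 CLSI broth microdilution: inoculum about 5 × 10⁵ CFU/mL in trypticase soy broth with serial dilutions of agents. Paired plates incubated at 37 °C for 18–20 h, one set in ambient air ("normal"), the other under 5% CO₂. MIC is the lowest concentration completely inhibiting visible growth.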

In experiment [5] the test system is Enterococcus faecium. In words: Inhibition of carbonic anhydrase in Enterococcus faecium ATCC 700221 assessed as antibacterial activity incubated for 18 to 20 hrs in presence of 5% CO2 by CLSI protocol based broth microdilution assay. In outline:
as §2

Experiment [6] concerns Enterococcus faecium. In words: Antibacterial activity against Enterococcus faecium HM968 incubated for 18 to 20 hrs under aerobic condition by CLSI protocol based broth microdilution assay. Format: functional. In outline:
as §1

Experiment [7] has as its system Enterococcus faecium. Nature of the experiment: Antibacterial activity against Enterococcus faecium NR-28978 incubated for 18 to 20 hrs under aerobic condition by CLSI protocol based broth microdilution assay. Type of experiment: functional. A digest of the protocol: as §1
For experiment [8], the system named is Enterococcus faecium. In words: Antibacterial activity against Enterococcus faecium NR-31903 incubated for 18 to 20 hrs under aerobic condition by CLSI protocol based broth microdilution assay. Type of experiment: functional. In outline: as §1
In experiment [9] the test system is Enterococcus faecium. Nature of the experiment: Antibacterial activity against Enterococcus faecium NR-32065 incubated for 18 to 20 hrs under aerobic condition by CLSI protocol based broth microdilution assay. Type of experiment: functional. A digest of the protocol:
as §1

In experiment [10] the test system is Enterococcus faecium. In words: Antibacterial activity against Enterococcus faecium NR-31914 incubated for 18 to 20 hrs under aerobic condition by CLSI protocol based broth microdilution assay. Type of experiment: functional. In outline:
as §1

The subject of experiment [11] is Enterococcus faecium. In words: Antibacterial activity against Enterococcus faecium NR-31916 incubated for 18 to 20 hrs under aerobic condition by CLSI protocol based broth microdilution assay. Type of experiment: functional. A digest of the protocol: as §1
Experiment [12] has as its system Enterococcus faecium. Nature of the experiment: Antibacterial activity against Enterococcus faecium NR-32052 incubated for 18 to 20 hrs under aerobic condition by CLSI protocol based broth microdilution assay. Format: functional. A digest of the protocol: as §1
The test system of experiment [13] is Enterococcus faecium. Nature of the experiment: Antibacterial activity against Enterococcus faecium NR-31971 incubated for 18 to 20 hrs under aerobic condition by CLSI protocol based broth microdilution assay. Type of experiment: functional. In outline: as §1
Experiment [14] has as its system Enterococcus faecalis. In words: Antibacterial activity against Enterococcus faecalis HM-335 incubated for 18 to 20 hrs under aerobic condition by CLSI protocol based broth microdilution assay. Type of experiment: functional. In outline:
as §1

Experiment [15] relates to Enterococcus faecium. Nature of the experiment: Antibacterial activity against Enterococcus faecium NR-31972 incubated for 18 to 20 hrs under aerobic condition by CLSI protocol based broth microdilution assay. Format: functional. A digest of the protocol:
as §1

Molecules are shown by their SMILES. ≈ marks a conversion by molar mass, not a printed value. Calls of active or inactive are those of the source. No cut-off for these calls is given here. Some results are limits rather than exact numbers.

As usually defined, the MIC is the lowest concentration found to suppress growth. Low values mean greater potency, high ones weaker potency.

`NS(=O)(=O)c1nnc(NCc2ccccc2)s1`: the MIC in the experiment with Enterococcus faecium [1] is above 64 mg/L.

In the experiment with Enterococcus faecium [1], `NS(=O)(=O)c1nnc(NC(=O)C2CC2)s1` gave an MIC of 2 mg/L (≈ 8.06 µM). Further, the result in the experiment with Enterococcus faecalis [2] and with Enterococcus faecalis [3] was Active.

Turning to `CC(=O)Nc1ccc(S(N)(=O)=O)cc1`, the minimum inhibitory concentration (MIC) in the experiment with Enterococcus faecium [1] was above 64 mg/L.

`CCC(=O)Nc1nnc(S(N)(=O)=O)s1` [PROPAZOLAMIDE] had an MIC with Enterococcus faecium [1] of 1 mg/L (≈ 4.23 µM). In addition, the inhibition result in the experiment with Enterococcus faecium [4] was “Active”. Besides, in the experiment with Enterococcus faecium [5], the inhibition entry is “inactive”.

In the case of `NS(=O)(=O)c1nnc(NCC2CCCCC2)s1`, the MIC in the experiment on Enterococcus faecium [1] is above 64 mg/L.

`CC(C)C(=O)Nc1nnc(S(N)(=O)=O)s1` registered an MIC against Enterococcus faecium [1] of 1 mg/L (≈ 4 µM). The inhibition entry in the experiment on Enterococcus faecium [4] was “Active”. Also, the inhibition result in the experiment on Enterococcus faecium [5] was “inactive”.

For the molecule `NS(=O)(=O)c1nnc(NC(=O)c2ccccc2)s1`, the MIC in the experiment with Enterococcus faecium [1] was 2 mg/L (≈ 7.03 µM).

In turn, `NS(=O)(=O)c1nnc(NC(=O)CN2CCCCC2)s1` had a minimal inhibitory concentration (MIC) against Enterococcus faecium [1] of 1 mg/L (≈ 3.27 µM).

For the molecule `CC(=O)Nc1ncc(S(N)(=O)=O)s1`, in the experiment on Enterococcus faecium [1], the MIC was above 64 mg/L.

In the case of `NS(=O)(=O)c1nnc(NC(=O)CC2CCC2)s1`, 0.25 mg/L (≈ 0.905 µM) was the least that counted as inhibitory against Enterococcus faecium [1] (MIC).

In the experiment with Enterococcus faecium [1], `CCNc1nnc(S(N)(=O)=O)s1` yielded an MIC above 64 mg/L.

`CC1CCC(C(=O)Nc2nnc(S(N)(=O)=O)s2)CC1` (configuration not stated) displayed an MIC in the experiment with Enterococcus faecium [1] of 0.25 mg/L (≈ 0.821 µM).

As to `NS(=O)(=O)c1nnc(NC(=O)CCN2CCOCC2)s1`, the minimum inhibitory concentration (MIC) in the experiment with Enterococcus faecium [1] was 2 mg/L (≈ 6.22 µM). The inhibition entry in the experiment on Enterococcus faecium [4] was “Active”. Besides, the inhibition entry in the experiment on Enterococcus faecium [5] is “inactive”.

`NS(=O)(=O)c1nnc(NC(=O)C2CCC2)s1` came in with an MIC against Enterococcus faecium [1] of 0.5 mg/L (≈ 1.91 µM). In addition, the result in the experiment with Enterococcus faecalis [2] and in the experiment on Enterococcus faecalis [3] was Active. Also, the inhibition entry with Enterococcus faecium [4] was “Active”. The inhibition result with Enterococcus faecium [5] is “inactive”.

In the experiment on Enterococcus faecium [1], `CC1(C(=O)Nc2nnc(S(N)(=O)=O)s2)CCCCC1` gave an MIC of 0.25 mg/L (≈ 0.821 µM).

As for `NS(=O)(=O)c1nnc(NC(=O)CN2CCCC2)s1`, in the experiment with Enterococcus faecium [1], inhibition of growth (MIC) required 1 mg/L (≈ 3.43 µM). Further, the inhibition result in the experiment on Enterococcus faecium [4] was “Active”. Further, in the experiment with Enterococcus faecium [5], the inhibition entry is “inactive”.

In the case of `CN[C@H](CC(C)C)C(=O)N[C@H]1C(=O)N[C@@H](CC(N)=O)C(=O)N[C@H]2C(=O)N[C@H]3C(=O)N[C@H](C(=O)N[C@H](C(=O)O)c4cc(O)cc(O)c4-c4cc3ccc4O)[C@H](O)c3ccc(c(Cl)c3)Oc3cc2cc(c3O[C@@H]2O[C@H](CO)[C@@H](O)[C@H](O)[C@H]2O[C@H]2C[C@](C)(N)[C@H](O)[C@H](C)O2)Oc2ccc(cc2Cl)[C@H]1O` [VANCOMYCIN], the MIC against Enterococcus faecium [6] is 64 mg/L (≈ 44.2 µM); in the experiment with Enterococcus faecium [7], 32 mg/L (≈ 22.1 µM); in the experiment on Enterococcus faecium [8], above 64 mg/L; with Enterococcus faecium [9], 64 mg/L (≈ 44.2 µM); in the experiment on Enterococcus faecium [10], 64 mg/L (≈ 44.2 µM); against Enterococcus faecium [11], above 64 mg/L. The MIC was 64 mg/L (≈ 44.2 µM) with Enterococcus faecium [12], 64 mg/L (≈ 44.2 µM) against Enterococcus faecium [13], above 64 mg/L with Enterococcus faecalis [14] and above 64 mg/L in the experiment on Enterococcus faecium [15].

Consider `CC(=O)Nc1nnc(S(C)(=O)=O)s1`, for which the MIC in the experiment on Enterococcus faecium [1] was above 64 mg/L.

In turn, `CCCC(=O)Nc1nnc(S(N)(=O)=O)s1` gave an MIC against Enterococcus faecium [1] of 0.5 mg/L (≈ 2 µM). Besides, in the experiment on Enterococcus faecium [4], the inhibition result is “Active”. The inhibition result in the experiment on Enterococcus faecium [5] was “inactive”.

Turning to `CN1CCN(CC(=O)Nc2nnc(S(N)(=O)=O)s2)CC1`, 8 mg/L (≈ 25 µM) was the least that counted as inhibitory with Enterococcus faecium [1] (MIC). Moreover, the inhibition result in the experiment with Enterococcus faecium [4] is “Active”. For the same molecule, in the experiment with Enterococcus faecium [5], the inhibition result was “inactive”.
